Assays:
Sigma 2 receptor = assay: Displacement of [3H]-DTG from Sigma opioid receptor type 2 in rat liver membrane; assay type: cell membranes
Method in brief: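 Liver membranes from male Sprague-Dawley rats (160 μg protein) with 5 nM [3H]DTG plus 1 μM dextralorphan masking σ1 sites. Twelve ligand concentrations (0.05–10 000 nM or 0.5–100 000 nM), 50 mM Tris-HCl pH 8.0, 120 min, 25 °C. Nonspecific binding by 10 μM haloperidol. Filtration and counting. Ki from IC50 by Cheng–Prusoff; 2–3 experiments ± SEM.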

[1] = target: Sigma non-opioid intracellular receptor 1 (Cavia porcellus) (UniProt Q60492); assay: Relative affinity for sigma-1 compared to sigma-2 type receptors
Chain of Sigma non-opioid intracellular receptor 1 (Cavia porcellus) (Q60492 whole entry, looked up): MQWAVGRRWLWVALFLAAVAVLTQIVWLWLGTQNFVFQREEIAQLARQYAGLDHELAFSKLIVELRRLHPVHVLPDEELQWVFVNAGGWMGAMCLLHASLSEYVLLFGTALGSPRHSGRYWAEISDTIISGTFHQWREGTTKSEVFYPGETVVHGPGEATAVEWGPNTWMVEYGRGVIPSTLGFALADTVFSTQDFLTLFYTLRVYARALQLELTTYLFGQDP

Row | SMILES | Ki (Sigma 2 receptor) [nM] | Ratio [1]
1 | CN(CCc1ccc([N+](=O)[O-])cc1)CCN1CCCC1 | 62.7 | 0.07
2 | CN(CCN1CCCC1)C(=O)Cc1ccccc1[N+](=O)[O-] | 1490 | 0.49
3 | CN(CCN1CCCC1)C(=O)Cc1ccc([N+](=O)[O-])cc1 | 596 | 1.5
4 | COc1ccccc1CCN(C)CCN1CCCC1 | 144 | 0.11
5 | CN(CCc1cccc(N)c1)CCN1CCCC1 | 2240 | 0.26
6 | COc1ccc(CC(=O)N(C)CCN2CCCC2)cc1 | 1220 | 1.8
7 | COc1ccccc1CC(=O)N(C)CCN1CCCC1 | 3170 | –
8 | COc1ccc(CCN(C)CCN2CCCC2)cc1 | 256 | 0.12
9 | CN(CCN1CCCC1)C(=O)Cc1cccc([N+](=O)[O-])c1 | 539 | 3
10 | COc1cccc(CC(=O)N(C)CCN2CCCC2)c1 | 1110 | 2.8
11 | CN(CCc1ccc(N)cc1)CCN1CCCC1 | 974 | 0.28
12 | COc1cccc(CCN(C)CCN2CCCC2)c1 | 209 | 0.11
13 | CN(CCc1ccccc1N)CCN1CCCC1 | 640 | 0.45
14 | CN(CCc1ccccc1[N+](=O)[O-])CCN1CCCC1 | 311 | 0.02
15 | CN(CCc1cccc([N+](=O)[O-])c1)CCN1CCCC1 | 95.2 | 0.07
